A selection: hits, their analogues and other compounds. The true share with any hit is near 1.4%.
NR2E3 ag-1: activates human photoreceptor nuclear receptor NR2E3. 0.12% of 320,000 active. GST-NR2E3/biotin-RetCOR TR-FRET, 1536-well. inhibition of corepressor binding, % at 4.78 µM;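 active means percent inhibition above the cutoff of mean plus 3 SD of all tested compounds, set per screening campaign, cut at about 20% in these data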;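 further: 0% = DMSO wells and 100% = biotin wells as full block of FRET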
Target sequence (Q9Y5X4 whole entry, looked up): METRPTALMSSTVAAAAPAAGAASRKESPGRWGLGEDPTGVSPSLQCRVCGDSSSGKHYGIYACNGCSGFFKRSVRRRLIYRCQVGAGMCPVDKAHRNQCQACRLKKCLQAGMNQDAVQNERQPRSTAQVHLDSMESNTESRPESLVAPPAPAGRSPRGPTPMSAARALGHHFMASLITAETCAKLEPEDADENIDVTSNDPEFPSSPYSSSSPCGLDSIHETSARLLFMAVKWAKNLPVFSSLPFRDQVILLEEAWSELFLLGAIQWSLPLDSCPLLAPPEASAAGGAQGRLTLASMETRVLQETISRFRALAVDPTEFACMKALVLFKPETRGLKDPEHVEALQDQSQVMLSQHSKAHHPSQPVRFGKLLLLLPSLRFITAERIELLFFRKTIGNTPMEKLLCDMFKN
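Format: 1536-well format; test system: GST-NR2E3 and biotin-RetCOR proteins; read-out basis: percent inhibition of TR-FRET ratio; timing: 5 h incubation at 4 °C; detection: time-resolved FRET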
PG9 binder: PG9 antibody binding by small molecule | TR-FRET gp120-PG9 antibody binding | inhibition, % at 6.7 µM | 0.43% of 360,000 active; in the data active means inhibition above about 8.5%
NR2E3 ag-2: agonists of human NR2E3 nuclear receptor | Q9Y5X4 | inhibition of corepressor binding, % at 3.98 µM | CHO-S Gal4-NCOR/VP16-NR2E3 two-hybrid, luciferase | 0.35% of 360,000 active;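 active means inhibition above the mean of all tested compounds plus 3 SD, cut at about 70% in these data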;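 further: 0% = DMSO with NR2E3 transfected cells and 100% = cells lacking NR2E3 construct; higher means lower luciferase signal from less NR2E3 corepressor binding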
Rev-erbA mod: Rev-erb alpha (human) modulation; Rev-erbα–FITC-DNA binding, fluorescence polarization, 90 min; P20393; 0.79% of 370,000 active; activity, % at 10 µM;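 active means activity above about 14%, limit read from the data; passing the limit was not always enough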;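 further: 0% = DMSO wells with 35 nM protein and 100% = DMSO wells with 750 nM protein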
PG9 bind confirm: PG9 antibody binding, confirmed | inhibition, % at 6.7 µM | TR-FRET PG9 antibody binding, biochemical | shares compounds with PG9 binder | 90% of 1,500 active | AID 651571; in the data active means inhibition above about 9%
PGV04 counter: PGV04 control antibody binding, counter-screen | shares compounds with PG9 binder | TR-FRET PGV04 antibody-gp120 binding, biochemical | inhibition, % at 6.7 µM | 95% of 1,500 active; in the data active means inhibition above about 9.5%
PG9 bind DR: small molecules binding HIV-1 gp120 antibody PG9 | 95 tested, under 10 active | TR-FRET PG9 antibody-gp120 binding inhibition | AID 651848 | IC50, µM | shares compounds with PG9 binder; in the data active means IC50 below about 10 µM
PGV04 binding DR: PGV04 binding, dose response counter-screen; IC50, µM; 20% of 95 active; TR-FRET binding to control antibody PGV04; shares compounds with PG9 binder
PG126 binding DR: binds control antibody PG126 in PG9 counter-screen; shares compounds with PG9 binder; TR-FRET binding to antibody PG126, counterscreen; IC50, µM; 20% of 95 active
NR1D1 mod conf: Rev-erb alpha (human) modulation, hit confirmation. shares compounds with Rev-erbA mod. Rev-erb alpha FITC-DNA binding, fluorescence polarization, 90 min. activation, % at 25 µM. 61% of 3,000 active. AID 1259319;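 active means activation at or above a set limit, or at least 3 SD above the negative control mean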;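 further: 0% = 35 nM protein with DMSO and 100% = 750 nM protein high control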
* = called active by the depositor. Unless noted, no stated cut-off is given here; in the data, active means IC50 below about 9 µM; inactive means the rest.

`O=C(CSc1ncnc2ccccc12)Nc1ccc2c(c1)OCCO2` gave NR2E3 ag-1 0, PG9 binder 0, NR2E3 ag-2 -37 and Rev-erbA mod 1.
Screening CSCCC(Nc1ncnc2ccc(Br)cc12)C(=O)O (stereo not drawn) returned NR2E3 ag-1 13, PG9 binder 13*, NR2E3 ag-2 3, Rev-erbA mod 2, PG9 bind confirm 20* and PGV04 counter 20*.
`CCOC(=O)c1sc(NC(=O)CN(CC)CC)c(C(=O)OCC)c1C` gave NR2E3 ag-1 0, PG9 binder 17*, NR2E3 ag-2 2, Rev-erbA mod 43*, PG9 bind confirm 1, PGV04 counter 3 and NR1D1 mod conf 11.
CN(C)c1cc(C(F)(F)F)nc(-c2ccccn2)n1 was read as NR2E3 ag-1 -2, PG9 binder 0, NR2E3 ag-2 -15 and Rev-erbA mod 4.
For Cc1cc(NC(=O)CSc2nc3c(c(-c4cccnc4)c2C#N)CCC3)no1 the results were NR2E3 ag-1 -1, PG9 binder 20*, NR2E3 ag-2 -25, Rev-erbA mod 41*, PG9 bind confirm 32*, PGV04 counter 66* and NR1D1 mod conf 39*.
`CCOc1ccc(CCN2C(=S)N([C@@H](CC(C)C)CN3CCCC3CN3C(=S)NC[C@@H]3Cc3ccccc3)C[C@@H]2CC(C)C)cc1` (stereo partly drawn) gave PG9 binder 1, NR2E3 ag-2 5 and Rev-erbA mod 3.
For CC(=O)Nc1ccc(Br)c2ccccc12 the results were NR2E3 ag-1 11, PG9 binder 11*, NR2E3 ag-2 -26, Rev-erbA mod -1, PG9 bind confirm 22* and PGV04 counter 23*.
Cc1ccc(C)c2nc(SCC(=O)NCc3cccs3)c(C#N)cc12 was read as NR2E3 ag-1 4, PG9 binder 1, NR2E3 ag-2 5 and Rev-erbA mod -4.
Screening COC(=O)c1ccc2nc(NC(=O)C(C)C)sc2c1 returned NR2E3 ag-1 -2, PG9 binder -1, NR2E3 ag-2 -91 and Rev-erbA mod -5.
Cc1cc(SCC(=O)NC2CCCCC2)nc2ccccc12 was read as NR2E3 ag-1 17, PG9 binder 18*, NR2E3 ag-2 5, Rev-erbA mod 9, PG9 bind confirm 22* and PGV04 counter 27*.
For COCCNC(=O)c1c[nH]c2ccc(S(=O)(=O)Nc3ccc(F)cc3F)cc2c1=O the results were NR2E3 ag-1 2, PG9 binder 9.3*, NR2E3 ag-2 -4, Rev-erbA mod -7, PG9 bind confirm 22*, PGV04 counter 22*, PG9 bind DR >67, PGV04 binding DR >67 and PG126 binding DR >67.
Screening Cn1c2ccccc2n2c(=O)cc(-c3ccccc3)c(C#N)c12 returned NR2E3 ag-1 2, PG9 binder 9.7*, NR2E3 ag-2 -24, Rev-erbA mod 44*, PG9 bind confirm 16*, PGV04 counter 20* and NR1D1 mod conf 21*.
`O=C1c2cccc3cccc(c23)C(=O)N1Cc1ccccc1` gave NR2E3 ag-1 10, PG9 binder 51*, NR2E3 ag-2 14, Rev-erbA mod 36*, PG9 bind confirm 60*, PGV04 counter 69* and NR1D1 mod conf 13.
Screening CC(C)N(C)c1ncnc2c1ncn2[C@H]1CN(Cc2ccncc2)C[C@@H](CO)O1 returned PG9 binder -1, NR2E3 ag-2 -19 and Rev-erbA mod -4.
CC(=O)c1ccc(NC(=O)C(C)n2c3ccccc3c3nc(=O)cc(C)n32)cc1 (stereo not drawn) was read as NR2E3 ag-1 1, PG9 binder 9.5*, NR2E3 ag-2 -25, Rev-erbA mod 21*, PG9 bind confirm 14*, PGV04 counter 15* and NR1D1 mod conf 9.
For Cc1cc2nc(-c3ccc(SCC(=O)Nc4ccc(S(=O)(=O)N5CCCC5)cc4)nc3)[nH]c2cc1C the results were NR2E3 ag-1 -27, PG9 binder 16*, NR2E3 ag-2 -101, Rev-erbA mod 31*, PG9 bind confirm 8, PGV04 counter 27* and NR1D1 mod conf 32*.
Screening Cc1cc2c(s1)c1cnn(CC(=O)NCCc3ccccc3)c(=O)c1n2C returned NR2E3 ag-1 -125, PG9 binder 37*, Rev-erbA mod 307*, PG9 bind confirm 49*, PGV04 counter 50* and NR1D1 mod conf 352*.
CC(=O)Nc1ccc(S(=O)(=O)Nc2cc(C)on2)cc1 was read as Rev-erbA mod 0.
Screening COC(=O)C1CN(Cc2ccc(OC)cc2)CCS(=O)(=O)N1Cc1ccc(OC)cc1 (stereo not drawn) returned Rev-erbA mod 4.
CC(C)C[C@H]1COc2cc(F)ccc2S(=O)(=O)N1C was read as Rev-erbA mod 3.
For CCN(C(=O)COC(=O)c1cc(-c2ccccc2)nc2ccc(Br)cc12)C1CCS(=O)(=O)C1 (stereo not drawn) the results were NR2E3 ag-1 12, PG9 binder 12*, NR2E3 ag-2 9, Rev-erbA mod 42*, PG9 bind confirm 23*, PGV04 counter 32* and NR1D1 mod conf 43*.
`Cc1ccc(NCC(=O)c2ccc([N+](=O)[O-])cc2)cc1` gave NR2E3 ag-1 1 and NR2E3 ag-2 -82.
Screening Cc1cc(C)c(C#N)c(SCC(=O)Nc2cccc(S(=O)(=O)N3CCCC3)c2)n1 returned PG9 binder 37*, NR2E3 ag-2 19, Rev-erbA mod 21*, PG9 bind confirm 41*, PGV04 counter 65* and NR1D1 mod conf 11*.
For Cc1ccc(NC(=O)CSc2nc3c(cc2C#N)C(=O)CCC3)cc1S(=O)(=O)N(C)C the results were NR2E3 ag-1 0, PG9 binder 13*, NR2E3 ag-2 -10, Rev-erbA mod -3, PG9 bind confirm 12* and PGV04 counter 14*.
COc1ccccc1NC(=O)c1ccc(NC(=O)Cc2n[nH]c(=O)c3ccccc23)cc1 was read as NR2E3 ag-1 4, PG9 binder 11*, NR2E3 ag-2 -10, Rev-erbA mod 4, PG9 bind confirm 12* and PGV04 counter 18*.
For Cc1cc(-n2c(SCC(=O)Nc3ccc(Br)cc3)nc3n[nH]c(C)c3c2=N)ccc1Cl the results were NR2E3 ag-1 1, PG9 binder 24*, NR2E3 ag-2 -27, Rev-erbA mod 37*, PG9 bind confirm 21*, PGV04 counter 29* and NR1D1 mod conf 22*.
